Experiment [1] can be described thus: Her2 expression decrease, cell viability multiplex – SKBR3 breast tumor cells, AlphaScreen, ATP viability, primary screen (AID 461;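 active = Her2 level under about 52% in both replicate screens, with viability over 70% of control, limit read from the data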;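 as to Her2 level: lower value means less Her2 protein in the cells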;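 as to viability: percent of carrier control wells set as 100% viability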). The settings on record: SKBR3 Her2 protein level, 18-24 h, measured here: SKBR3 viability, ATP luminescence, at 10 µM.
Experiment [2] deals with Receptor tyrosine-protein kinase erbB-2 (Homo sapiens) (UniProt P04626). Described as above. Conditions: 18-24 h, at 10 µM, stronger effect = lower value.
Receptor tyrosine-protein kinase erbB-2 (Homo sapiens), sequence (P04626 whole entry, looked up): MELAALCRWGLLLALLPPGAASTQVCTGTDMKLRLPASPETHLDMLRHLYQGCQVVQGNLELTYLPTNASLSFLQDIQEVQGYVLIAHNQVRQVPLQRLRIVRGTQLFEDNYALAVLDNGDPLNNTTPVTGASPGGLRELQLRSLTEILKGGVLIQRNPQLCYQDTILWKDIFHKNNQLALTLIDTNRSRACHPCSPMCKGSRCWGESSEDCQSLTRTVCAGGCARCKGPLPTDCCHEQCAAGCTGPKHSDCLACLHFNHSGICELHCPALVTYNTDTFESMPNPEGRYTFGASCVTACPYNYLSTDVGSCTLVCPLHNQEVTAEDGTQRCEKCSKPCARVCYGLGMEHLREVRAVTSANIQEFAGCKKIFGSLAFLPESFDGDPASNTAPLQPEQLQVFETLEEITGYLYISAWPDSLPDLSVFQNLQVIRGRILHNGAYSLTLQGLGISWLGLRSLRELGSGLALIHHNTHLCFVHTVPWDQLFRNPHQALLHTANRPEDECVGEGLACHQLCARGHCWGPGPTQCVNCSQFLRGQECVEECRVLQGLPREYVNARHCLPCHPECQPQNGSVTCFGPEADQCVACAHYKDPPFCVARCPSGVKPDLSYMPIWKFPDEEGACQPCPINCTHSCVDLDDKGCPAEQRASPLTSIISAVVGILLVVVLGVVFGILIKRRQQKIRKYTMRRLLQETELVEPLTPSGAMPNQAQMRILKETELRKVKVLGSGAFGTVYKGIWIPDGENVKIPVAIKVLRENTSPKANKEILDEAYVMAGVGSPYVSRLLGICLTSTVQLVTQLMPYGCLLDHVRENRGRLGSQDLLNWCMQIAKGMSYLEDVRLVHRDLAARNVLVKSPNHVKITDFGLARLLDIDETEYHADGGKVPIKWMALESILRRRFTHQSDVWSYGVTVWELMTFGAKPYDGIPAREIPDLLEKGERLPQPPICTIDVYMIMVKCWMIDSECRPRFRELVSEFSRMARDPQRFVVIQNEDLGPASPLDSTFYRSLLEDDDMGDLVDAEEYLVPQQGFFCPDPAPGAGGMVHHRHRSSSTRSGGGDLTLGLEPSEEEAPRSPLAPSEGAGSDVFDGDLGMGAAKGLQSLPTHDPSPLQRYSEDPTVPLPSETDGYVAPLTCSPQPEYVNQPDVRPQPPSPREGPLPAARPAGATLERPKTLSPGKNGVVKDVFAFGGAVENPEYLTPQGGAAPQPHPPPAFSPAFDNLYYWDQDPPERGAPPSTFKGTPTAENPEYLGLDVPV
The nature of experiment [3]: reduced viability of SK-BR-3 breast cancer cells – cell-based, 24 h, human, pilot screen (AID 572;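 active = viability at or below 10% of carrier control in both of two separate runs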;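 also: compound exposure lasted between 18 and 24 h rather than exactly 24 h; 100% = carrier-treated control wells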). The settings on record: SK-BR-3 viability, CellTiter-Glo luminescence, at 10 µM, stronger effect = lower value. (In ATP-based viability assays light output follows the ATP content of the culture.)
Experiment [4] can be described thus: HUVEC growth inhibition – cell-based, human, primary screen (AID 575;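 active = viability at or below 30% in both replicate assays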;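 also: 100% = median of untreated cell wells with 0.1% DMSO on each plate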). The settings on record: HUVEC proliferation, CellTiter-Glo luminescence, 72 h; at 10 µM; stronger effect = lower value. An outline of the steps:
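System: primary human umbilical vein endothelial cells; Quantity: 1250 endothelial cells in each well; Buffer or medium: supplemented EBM, 2% fetal bovine serum; Doses: one dose, 10 µM final, 0.1% DMSO; Incubation: 72 h compound incubation; Technique: ATP-based CellTiter-Glo luminescent read; Evaluation: percent of median DMSO-control luminescence; Controls: vehicle and MePR control wells.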

A short description of experiment [5]: H69AR cell proliferation blockers – human, duplicate replicates, primary screen (AID 580;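 active = viability at or under a set limit in both replicates, limit being median viability minus 3 SD, cut at about 48% in these data, passing the limit was not always enough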;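 also: 100% = mean luminescence of untreated wells and 0% = no signal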). The settings on record: H69AR lung tumor cells viability, ATP luminescence, 72 h; at 10 µM; stronger effect = lower value.
Experiment [6] can be described thus: MRP1 drug-resistance reversers in H69AR cells – cell-based, doxorubicin co-treatment, pilot screen (AID 601;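 active = viability loss from added drug above about 55%, and viability with drug at most 40%, in both replicates, limit read from the data, passing the limit was not always enough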). The settings on record: CellTiter-Glo, 72 h, at 10 µM; for differential viability (reversal): stronger effect = higher value.
Experiment [7] is described as follows: yeast transport mutant growth inhibition pilot in 384-well plates, post-Golgi transport modulator project (AID 636; in the data active = inhibition above about 31%). The settings on record: absorbance 615 nm, about 18 h, stronger effect = higher value.
Experiment [8] in a line: growth suppression of yeast trafficking mutant, preliminary HTS, modulators of trafficking downstream of Golgi apparatus project, 1536-format plate, OD 615 nm (AID 637). Conditions: yeast transport mutant growth, absorbance 615 nm, 18 h; stronger effect = higher value.
Setting [9] is: H69AR cells + 2 uM doxorubicin, measured here: viability with 2 uM doxorubicin, stronger effect = lower value.
The mark [10] stands for this setting: H69AR cells, compound alone cytotoxicity.

The source made the active and inactive calls. Rule as the data show it, unless noted: active = inhibition above about 30%; inactive = the rest.

This note sets out measurements from PubChem BioAssay.

With `CC1(C)C(=O)Nc2ccccc2N1C(=O)COC(=O)Cn1cnc2ccccc2c1=O`, the viability (in general, a read-out of living cells in per cent, often relative to untreated cells) was 110% in experiment [1]; 110% (inactive) in experiment [3]; 110% (inactive) in experiment [4]; 96.3% (inactive) in experiment [5]; 94.5% in experiment [6] (setting [9]); 96.3% in experiment [6] (setting [10]). In addition, the Her2 level in experiment [2] was 112% (inactive). Further, in experiment [6] (H69AR cells + 2 uM doxorubicin), the differential viability (reversal) is 1.74% (inactive). The inhibition (usually the drop in the measured response relative to a control, in per cent) is -3.55% (inactive) in experiment [7] and -5.5% (inactive) in experiment [8].
Turning to `O=C(Nc1ccc(F)cc1)c1cccc2c1C(=O)N(Cc1ccccn1)C2`, the viability in experiment [1] was 95.5%; in experiment [3], 95.5% (inactive); in experiment [4], 87.5% (inactive); in experiment [5] it was 96% (inactive); in experiment [6] (setting [9]) it was 79.9%; in experiment [6] (setting [10]), 96%. The Her2 level in experiment [2] is 90% (inactive). Besides, the differential viability (reversal) in experiment [6] (H69AR cells + 2 uM doxorubicin) is 16.1% (inactive). For the same compound, the inhibition in experiment [7] is -0.92% (inactive); in experiment [8], -3.06% (inactive).
As to `N#Cc1c(N2C(=O)C3C4C=CC(C4)C3C2=O)sc2c1CCC2` (stereo not given), the viability in experiment [1] is 91.5%; in experiment [3], 91.5% (inactive); in experiment [4], 91% (inactive); in experiment [5] it was 90.3% (inactive); in experiment [6] (setting [9]), 100%; in experiment [6] (setting [10]), 90.3%. The Her2 level in experiment [2] was 86.5% (inactive). In experiment [6] (H69AR cells + 2 uM doxorubicin), the differential viability (reversal) is -10.1% (inactive). Further, the inhibition in experiment [7] is -5.07% (inactive); in experiment [8] it was -2.62% (inactive).
Consider `Cc1ccc(NC(=O)CSc2nnc(Cc3cccn3C)n2-c2ccc(F)cc2)cc1`, for which the viability in experiment [1] was 82.5%; in experiment [3], 82.5% (inactive); in experiment [4] it was 84% (inactive); in experiment [5], 91.9% (inactive); in experiment [6] (setting [9]), 96.8%; in experiment [6] (setting [10]), 91.9%. The Her2 level in experiment [2] was 78.5% (inactive). The differential viability (reversal) in experiment [6] (H69AR cells + 2 uM doxorubicin) was -4.92% (inactive). The figures for the inhibition in experiment [7] and in experiment [8] were -1.03% (inactive) and -4.83% (inactive), respectively.
`OC(CCN1CCOCC1)(c1ccc(Cl)cc1)C1CCCCC1` (stereo not given): the viability is 82.5% in experiment [1]; 82.5% (inactive) in experiment [3]; 99.6% (inactive) in experiment [4]; 82% (inactive) in experiment [5]; 85.7% in experiment [6] (setting [9]); 82% in experiment [6] (setting [10]). Besides, the Her2 level in experiment [2] was 102% (inactive). Further, the differential viability (reversal) in experiment [6] (H69AR cells + 2 uM doxorubicin) is -3.7% (inactive). Further, the inhibition is -0.4% (inactive) in experiment [7] and 21.5% (inactive) in experiment [8].
As to `CCc1nnc2n1N=C(c1ccc(-c3ccc(Cl)cc3Cl)o1)CS2`, the viability was 99.5% in experiment [1]; 99.5% (inactive) in experiment [3]; 110% (inactive) in experiment [4]; 108% (inactive) in experiment [5]; 84.4% in experiment [6] (setting [9]); 108% in experiment [6] (setting [10]). In addition, the Her2 level in experiment [2] was 81.5% (inactive). For the same compound, in experiment [6] (H69AR cells + 2 uM doxorubicin), the differential viability (reversal) is 23.9% (inactive). In addition, the inhibition in experiment [7] was -2.99% (inactive); in experiment [8], -3.17% (inactive).
Regarding `c1ccc(CCc2nc(-c3cccnc3)no2)cc1`, the viability was 86.5% in experiment [1]; 86.5% (inactive) in experiment [3]; 108% (inactive) in experiment [4]; 92.9% (inactive) in experiment [5]; 91.8% in experiment [6] (setting [9]); 92.9% in experiment [6] (setting [10]). For the same compound, the Her2 level in experiment [2] was 73% (inactive). In experiment [6] (H69AR cells + 2 uM doxorubicin), the differential viability (reversal) was 1.11% (inactive). In addition, the figures for the inhibition in experiment [7] and in experiment [8] were -4.27% (inactive) and 1.31% (inactive), respectively.
In the case of `COc1ccccc1-n1c(-c2cccnc2)n[nH]c1=S`, the viability in experiment [1] is 88%; in experiment [3], 88% (inactive); in experiment [4], 110% (inactive); in experiment [5], 109% (inactive); in experiment [6] (setting [9]) it was 102%; in experiment [6] (setting [10]) it was 109%. Also, in experiment [2], the Her2 level was 109% (inactive). In addition, the differential viability (reversal) in experiment [6] (H69AR cells + 2 uM doxorubicin) is 6.74% (inactive). Also, the inhibition in experiment [7] was -0.4% (inactive); in experiment [8], -2.95% (inactive).
`Cc1ccc(S(=O)(=O)N2CCN(S(C)(=O)=O)C2c2ccccc2)cc1` (stereo not given): the viability in experiment [1] was 82%; in experiment [3] it was 82% (inactive); in experiment [4] it was 103% (inactive); in experiment [5] it was 94.4% (inactive); in experiment [6] (setting [9]), 106%; in experiment [6] (setting [10]), 94.4%. For the same compound, in experiment [2], the Her2 level was 96% (inactive). The differential viability (reversal) in experiment [6] (H69AR cells + 2 uM doxorubicin) was -12% (inactive). For the same compound, the inhibition is 0.13% (inactive) in experiment [7] and 0% (inactive) in experiment [8].
For the compound `Cc1nc(C)c(C(=O)C2=C(O)C(=O)N(CCN3CCOCC3)C2c2cccnc2)s1` (stereo not given), the viability in experiment [1] was 104%; in experiment [3] it was 104% (inactive); in experiment [4] it was 99.1% (inactive); in experiment [5], 97.4% (inactive); in experiment [6] (setting [9]) it was 87%; in experiment [6] (setting [10]), 97.4%. The Her2 level in experiment [2] was 93% (inactive). In addition, the differential viability (reversal) in experiment [6] (H69AR cells + 2 uM doxorubicin) was 10.4% (inactive). The inhibition is -3.95% (inactive) in experiment [7] and 12.9% (inactive) in experiment [8].
Regarding `CC(C)(C)C1CCc2[nH]nc(C(=O)O)c2C1` (stereo not given), the viability was 104% in experiment [1]; 104% (inactive) in experiment [3]; 92.3% (inactive) in experiment [4]; 98% (inactive) in experiment [5]; 95% in experiment [6] (setting [9]); 98% in experiment [6] (setting [10]). In addition, the Her2 level in experiment [2] is 86.5% (inactive). Further, the differential viability (reversal) in experiment [6] (H69AR cells + 2 uM doxorubicin) is 3% (inactive). Besides, the inhibition in experiment [7] was -2.43% (inactive); in experiment [8], 1.11% (inactive).
Turning to `COc1ccc(-c2noc(-c3ccccc3C(=O)Nc3cccnc3)n2)cc1OC`, the viability in experiment [1] is 89.5%; in experiment [3], 89.5% (inactive); in experiment [4], 80.6% (inactive); in experiment [5], 90.4% (inactive); in experiment [6] (setting [9]), 75.7%; in experiment [6] (setting [10]), 90.4%. Further, the Her2 level in experiment [2] was 83% (inactive). Besides, the differential viability (reversal) in experiment [6] (H69AR cells + 2 uM doxorubicin) is 14.8% (inactive). Further, the inhibition is -3.6% (inactive) in experiment [7] and -2.38% (inactive) in experiment [8].
For the compound `Cc1ccc(C(=O)Nc2ccc3c(c2)OCO3)cc1S(=O)(=O)N1CCCC1`, the viability in experiment [1] was 102%; in experiment [3], 102% (inactive); in experiment [4] it was 67.3% (inactive); in experiment [5], 82.6% (inactive); in experiment [6] (setting [9]), 83.3%; in experiment [6] (setting [10]) it was 82.6%. Also, in experiment [2], the Her2 level was 89% (inactive). Besides, the differential viability (reversal) in experiment [6] (H69AR cells + 2 uM doxorubicin) is -0.715% (inactive). For the same compound, the inhibition in experiment [7] was -4% (inactive); in experiment [8] it was 2.54% (inactive).
`CC(Oc1ccc(Cl)cc1Cl)C(=O)Nc1ncccn1` (stereo not given): the viability is 93.5% in experiment [1]; 93.5% (inactive) in experiment [3]; 99.6% (inactive) in experiment [4]; 97.2% (inactive) in experiment [5]; 87.7% in experiment [6] (setting [9]); 97.2% in experiment [6] (setting [10]). For the same compound, the Her2 level in experiment [2] is 108% (inactive). The differential viability (reversal) in experiment [6] (H69AR cells + 2 uM doxorubicin) is 9.42% (inactive). In addition, the inhibition is -1.17% (inactive) in experiment [7] and -11% (inactive) in experiment [8].
With `CCC(C)c1ccc(NC(=O)c2cccnc2)cc1` (stereo not given), the viability in experiment [1] was 93%; in experiment [3], 93% (inactive); in experiment [4], 81.6% (inactive); in experiment [5], 92.5% (inactive); in experiment [6] (setting [9]), 87.4%; in experiment [6] (setting [10]), 92.5%. The Her2 level in experiment [2] was 106% (inactive). Further, the differential viability (reversal) in experiment [6] (H69AR cells + 2 uM doxorubicin) is 5.06% (inactive). In addition, the results for the inhibition in experiment [7] and in experiment [8] were -0.54% (inactive) and -1.64% (inactive), respectively.
In the case of `COc1cc(-c2nnc(SCC(=O)c3ccc(C)cc3)o2)cc(OC)c1OC`, the viability was 90% in experiment [1]; 90% (inactive) in experiment [3]; 64.8% (inactive) in experiment [4]; 74.5% (inactive) in experiment [5]; 94.2% in experiment [6] (setting [9]); 74.5% in experiment [6] (setting [10]). In experiment [2], the Her2 level was 97.5% (inactive). Also, the differential viability (reversal) in experiment [6] (H69AR cells + 2 uM doxorubicin) is -19.7% (inactive). Moreover, the inhibition in experiment [7] is -1.45% (inactive); in experiment [8] it was 0.16% (inactive).
